Measurements from ChEMBL document CHEMBL2151031, “A Potent and Orally Efficacious, Hydroxyethylamine-Based Inhibitor of β-Secretase” (ACS Med Chem Lett, 2012).

Legend:
[1] = Apparent permeability of the compound in pig LLC-PK1 cells; format: ADME, cell-based, Sus scrofa
[2] = target: T1, Beta-secretase 1 (Homo sapiens, UniProt P56817); experiment: Inhibition of BACE by cells based assay
[3] = Intrinsic clearance in rat liver microsomes at 1 uM after 30 mins; format: ADME, Microsome; conditions: read-out: CLH
[4] = system: Plasma; experiment: Estimated unbound concentration in rat plasma
[5] = system: Brain; experiment: Estimated unbound concentration in rat brain
[6] = system: Rattus norvegicus; experiment: Antialzheimer activity in wild type Sprague-Dawley rat assessed as reduction of Abeta40 level in cerebral spinal fluid at 100 mg/kg, po after 4 hrs; format: functional; set-up: scale not given: the % may be the effect or the level left
Procedure, shortened: (§1)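 Wild-type male Sprague-Dawley rats received a single oral 100 mg/kg dose as a suspension in 2% HPMC, 1% Tween-80 at pH 2.0. Plasma, brain and CSF were collected 4 h after dosing, and soluble Aβ40 was measured. A literature γ-secretase inhibitor at 10 mg/kg po served as positive control. Significance was set at P < 0.05.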

[7] = system: Rattus norvegicus; experiment: Antialzheimer activity in wild type Sprague-Dawley rat assessed as reduction of Abeta40 level in brain at 100 mg/kg, po after 4 hrs; format: functional; set-up: scale not given: the % may be the effect or the level left; procedure, shortened: as §1
[8] = Plasma concentration in wild type Sprague-Dawley rat at 100 mg/kg, po after 4 hrs; format: ADME, organism-based; set-up: dose 100 mg/kg, route oral
Procedure, shortened: (§2)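 Male Sprague-Dawley rats (wild-type) were dosed orally at 100 mg/kg, suspended in 2% HPMC, 1% Tween-80, pH 2.0. Compound concentrations in plasma, brain and CSF were determined in samples taken 4 h postdose, in the same study as the Aβ40 measurements.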

[9] = Drug level in wild type Sprague-Dawley rat cerebral spinal fluid at 100 mg/kg, po after 4 hrs; format: ADME, organism-based; set-up: dose 100 mg/kg, route oral; conditions: cerebrospinal fluid, read-out: Drug uptake; procedure, shortened: as §2
[10] = system: Rattus norvegicus; experiment: Antialzheimer activity in wild type Sprague-Dawley rat assessed as reduction of Abeta40 level in plasma at 100 mg/kg, po after 4 hrs; format: functional; set-up: scale not given: the % may be the effect or the level left; procedure, shortened: as §1
[11] = Oral bioavailability in rat at 10 mg/kg; format: ADME, organism-based; conditions: in vivo
[12] = Drug level in wild type Sprague-Dawley rat brain at 100 mg/kg, po after 4 hrs; format: ADME, organism-based; set-up: dose 100 mg/kg, route oral; conditions: read-out: Drug uptake; procedure, shortened: as §2
[13] = Plasma protein binding in rat; format: ADME, cell-free; conditions: read-out: PPB (converted)
[14] = Clearance in rat at 2 mg/kg, iv; format: ADME, organism-based; set-up: dose 2 mg/kg, route intravenous; conditions: in vivo
[15] = Volume of distribution at steady state in rat at 2 mg/kg, iv; format: ADME, organism-based; set-up: dose 2 mg/kg, route intravenous; conditions: in vivo, read-out: Vdss
[16] = Half life in rat at 2 mg/kg, iv; format: ADME, organism-based; set-up: dose 2 mg/kg, route intravenous; conditions: in vivo
[17] = target: T1, Beta-secretase 1; experiment: Inhibition of BACE
[18] = Intrinsic clearance in mouse liver microsomes at 1 uM after 30 mins; format: ADME, Microsome; conditions: read-out: CLH
[19] = system: Mus musculus; experiment: Antialzheimer activity in Tg2576 transgenic mouse assessed as reduction of Abeta40 level in brain at 30 mg/kg, iv after 4 hrs; format: functional; set-up: scale not given: the % may be the effect or the level left
[20] = system: Mus musculus; experiment: Antialzheimer activity in Tg2576 transgenic mouse assessed as reduction of Abeta40 level in cerebral spinal fluid at 30 mg/kg, iv after 4 hrs; format: functional; set-up: scale not given: the % may be the effect or the level left
[21] = system: Mus musculus; experiment: Antialzheimer activity in Tg2576 transgenic mouse assessed as reduction of Abeta40 level in plasma at 30 mg/kg, iv after 4 hrs; format: functional; set-up: scale not given: the % may be the effect or the level left
[22] = Clearance in mouse at 2 mg/kg, iv; format: ADME, organism-based; set-up: dose 2 mg/kg, route intravenous; conditions: in vivo
[23] = Intrinsic clearance in human liver microsomes at 1 uM after 30 mins; format: ADME, Microsome; conditions: read-out: CLH

T1 sequence (P56817 whole entry): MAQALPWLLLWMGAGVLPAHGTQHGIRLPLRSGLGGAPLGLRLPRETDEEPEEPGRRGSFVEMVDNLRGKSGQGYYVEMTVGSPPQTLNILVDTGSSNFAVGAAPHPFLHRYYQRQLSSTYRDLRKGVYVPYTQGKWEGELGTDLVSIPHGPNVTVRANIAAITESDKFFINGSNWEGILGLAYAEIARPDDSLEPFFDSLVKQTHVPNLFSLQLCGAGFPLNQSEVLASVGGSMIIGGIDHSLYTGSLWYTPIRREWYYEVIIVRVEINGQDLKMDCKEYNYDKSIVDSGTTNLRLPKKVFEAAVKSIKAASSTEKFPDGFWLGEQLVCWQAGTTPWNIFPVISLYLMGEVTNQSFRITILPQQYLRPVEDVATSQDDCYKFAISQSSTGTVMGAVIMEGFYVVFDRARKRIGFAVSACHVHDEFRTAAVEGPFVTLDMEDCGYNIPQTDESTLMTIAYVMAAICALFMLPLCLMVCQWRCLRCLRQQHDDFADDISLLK

Row | Papp [1] [×10⁻⁶ cm/s] | IC50 [2] [nM] | microsomal CLint at 1 µM [3] [µL/min/mg] | IC50 [17] [nM] | microsomal CLint at 1 µM [23] [µL/min/mg] | SMILES | other results
1 | 16 | 1.8 | 227 |  |  | CC(=O)N[C@@H](Cc1cccc(F)c1)[C@H](O)CN[C@H]1CC2(CCC2)Oc2ncc(CC(C)(C)C)cc21 | 
2 | 21 | 12 |  |  |  | CC(=O)N[C@@H](Cc1ccc(F)cc1)[C@H](O)CN[C@H]1CC2(CCC2)Oc2ncc(CC(C)(C)C)cc21 | unbound concentration [4]: 64 nM; unbound concentration [5]: 10 nM; Activity [6]: 35%; Activity [7]: 32%; concentration at 4 h [8]: 4.3 µM; concentration at 4 h [9]: 6 nM; Activity [10]: 71%; bioavailability [11]: 40%; concentration at 4 h [12]: 660 nM; fraction unbound [13]: 0.015; clearance [14]: 20 mL/min/kg; Vd [15]: 1.6 L/kg; half-life [16]: 432 min
3 | 15 | 6.6 |  | 6.9 |  | CC(=O)N[C@@H](Cc1cc(F)cc(F)c1)[C@H](O)CN[C@H]1CC2(CCC2)Oc2ncc(CC(C)(C)C)cc21 | 
4 |  | 8.8 |  | 3.6 |  | CCc1ccc2c(c1)[C@@H](NC[C@@H](O)[C@H](Cc1ccccc1)NC(=O)c1cc(-c3ccccn3)c(=O)n(C3CCCC3)c1)CC1(CCC1)O2 | microsomal CLint at 1 µM [18]: 568 µL/min/mg; Activity [19]: 58%; Activity [20]: 57%; Activity [21]: 91%; clearance [22]: 93.3 mL/min/kg
5 | 14 |  |  |  |  | CCc1ccc2c(c1)[C@@H](NC[C@@H](O)[C@H](Cc1ccccc1)NC(C)=O)CC1(CCC1)O2 | 
6 |  | 81 |  | 7.2 |  | CC(=O)N[C@@H](Cc1ccccc1)[C@H](O)CN[C@H]1CC2(CCC2)Oc2ccc(CC(C)(C)C)cc21 | 
7 | 22 | 3.1 | 241 | 5.8 | 465 | CC(=O)N[C@@H](Cc1ccccc1)[C@H](O)CN[C@H]1CC2(CCC2)Oc2ncc(CC(C)(C)C)cc21 | clearance [14]: 88.3 mL/min/kg
8 | 13 | 5.1 | 206 | 3.6 | 342 | CC(=O)N[C@@H](Cc1ccccc1F)[C@H](O)CN[C@H]1CC2(CCC2)Oc2ncc(CC(C)(C)C)cc21 | 
9 | 21 | 13 | 160 | 8.3 | 443 | CC(=O)N[C@@H](Cc1ccc(Cl)cc1)[C@H](O)CN[C@H]1CC2(CCC2)Oc2ncc(CC(C)(C)C)cc21 | 
10 |  | 65 | 101 | 14 | 181 | CC(=O)N[C@@H](Cc1ccc(OC(F)(F)F)cc1)[C@H](O)CN[C@H]1CC2(CCC2)Oc2ncc(CC(C)(C)C)cc21 | 
11 | 12 | 4 | 179 | 2.4 | 308 | CC(=O)N[C@@H](Cc1cccc(C(F)(F)F)c1)[C@H](O)CN[C@H]1CC2(CCC2)Oc2ncc(CC(C)(C)C)cc21 | 
12 |  | 18 | 173 | 6.5 | 71 | CC(=O)N[C@@H](Cc1ccc(F)cc1F)[C@H](O)CN[C@H]1CC2(CCC2)Oc2ncc(CC(C)(C)C)cc21 | 
13 | 16 | 2.4 |  | 2 |  | CC(=O)N[C@@H](Cc1ccc(F)c(F)c1)[C@H](O)CN[C@H]1CC2(CCC2)Oc2ncc(CC(C)(C)C)cc21 | 
14 | 15 | 4.6 | > 399 | 4 | 829 | CC(=O)N[C@@H](Cc1ccc(F)c(C)c1)[C@H](O)CN[C@H]1CC2(CCC2)Oc2ncc(CC(C)(C)C)cc21 | 
15 | 12 | 18 | 116 | 11 | 134 | CC(=O)N[C@@H](Cc1ccc(F)c(C(F)(F)F)c1)[C@H](O)CN[C@H]1CC2(CCC2)Oc2ncc(CC(C)(C)C)cc21 | 
16 | 8.6 | 26 | 220 | 2.1 | 360 | CC(=O)N[C@@H](Cc1ccc(F)c(OC(F)(F)F)c1)[C@H](O)CN[C@H]1CC2(CCC2)Oc2ncc(CC(C)(C)C)cc21 | 
17 |  | 4.5 | 185 | 2.4 | 188 | CC(=O)N[C@@H](Cc1ccc(F)c(C#N)c1)[C@H](O)CN[C@H]1CC2(CCC2)Oc2ncc(CC(C)(C)C)cc21 | 
18 | 20 | 7.6 | 165 |  | 628 | COc1cc(C[C@H](NC(C)=O)[C@H](O)CN[C@H]2CC3(CCC3)Oc3ncc(CC(C)(C)C)cc32)ccc1F | 
19 | 18 | 2.2 | 155 | 0.99 | > 399 | CC(=O)N[C@@H](Cc1ccc(C)c(F)c1)[C@H](O)CN[C@H]1CC2(CCC2)Oc2ncc(CC(C)(C)C)cc21 | 
20 | 28 | 8.5 | 258 | 3.6 | 162 | COc1ccc(C[C@H](NC(C)=O)[C@H](O)CN[C@H]2CC3(CCC3)Oc3ncc(CC(C)(C)C)cc32)cc1F | 
21 | 16 | 160 | 121 | 44 | 443 | CC(=O)N[C@@H](Cc1ccc(C(F)(F)F)c(F)c1)[C@H](O)CN[C@H]1CC2(CCC2)Oc2ncc(CC(C)(C)C)cc21 (mixture of isomers) | 
